Laboratory results from ChEMBL document CHEMBL1148781, “Phenylimidazole derivatives of 4-pyridone as dual inhibitors of bacterial enoyl-acyl carrier protein reductases FabI and FabK” (J Med Chem, 2007).
Values after ≈ are worked out from the molar mass of the structure shown.

Legend:
[1] = Inhibition of Escherichia coli FabI
Outline: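 His-tagged E. coli FabI (gene from E. coli DH5α, expressed in E. coli TOP10 with arabinose induction, Ni-NTA purified) at 50 µg/mL in 100 mM sodium phosphate pH 7.4 with 0.25 mM crotonoyl-CoA and 0.4 mM NADH. Reaction started by enzyme addition; NADH consumption followed at 340 nm for 10 min at room temperature; IC50 = concentration halving activity.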

[2] = target: T1, Enoyl-(Acyl-carrier-protein) reductase (Streptococcus pneumoniae, UniProt Q9FBC5); assay: Inhibition of Streptococcus pneumoniae FabK
T1 sequence (Q9FBC5 whole entry): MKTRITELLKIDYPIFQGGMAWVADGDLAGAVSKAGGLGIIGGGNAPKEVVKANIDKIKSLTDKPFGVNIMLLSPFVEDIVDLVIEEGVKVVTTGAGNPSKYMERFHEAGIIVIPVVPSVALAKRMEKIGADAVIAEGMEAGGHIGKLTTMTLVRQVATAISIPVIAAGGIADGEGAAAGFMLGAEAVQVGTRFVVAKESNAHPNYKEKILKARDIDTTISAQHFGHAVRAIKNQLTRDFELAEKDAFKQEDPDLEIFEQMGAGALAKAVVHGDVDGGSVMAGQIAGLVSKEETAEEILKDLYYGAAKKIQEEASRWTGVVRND
Outline: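 C-terminal His-tagged FabK from S. pneumoniae R6, expressed in E. coli BL21(DE3) with 1 mM IPTG, Ni-NTA purified, used at 2 µg/mL. Buffer 100 mM MES pH 7.0, 100 mM NH4Cl, 0.2 mM crotonoyl-CoA, 0.4 mM NADH; enzyme-initiated. Absorbance at 340 nm read for 10 min at room temperature; IC50 = concentration giving 50% activity reduction.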

Streptococcus pneumoniae = assay: Antibacterial activity against Streptococcus pneumoniae KU197; assay type: functional
Outline: (§1)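 Broth microdilution per NCCLS M7-A6; MIC taken as lowest concentration preventing visible growth. Strains: S. aureus ATCC29213 and S. pneumoniae KU197 (PRSP).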

Staphylococcus aureus = assay: Antibacterial activity against Staphylococcus aureus ATCC 29213; assay type: functional; outline: as §1
K562 = assay: Cytotoxicity against human K562 cells; assay type: functional, cell-based

Structure (SMILES)	IC50 [1] [nM]	IC50 [2] [nM]	MIC (Streptococcus pneumoniae) [µg/mL]	MIC (Staphylococcus aureus) [µg/mL]	IC50 (K562) [nM]
Cc1c(Cc2c(Cl)cccc2Cl)c(=O)ccn1CCc1ccc(-c2c[nH]c(CNC(=O)Nc3ncc(S(C)(=O)=O)s3)n2)cc1	310	9.4	1 (≈ 1.49 µM)	> 32	> 69000
O=C([O-])COc1ccc(-c2cnc(CNC(=O)Nc3ncc(Sc4ccccn4)s3)[nH]2)cc1.[Na+]	> 32000	34	> 32	–	–
Cc1c(Cc2c(Cl)cccc2Cl)c(=O)ccn1Cc1ccc(-c2c[nH]c(CNC(=O)Nc3ncc(Br)s3)n2)cc1	820	11000	> 32	> 32	> 69000
Cc1c(Cc2c(Cl)cccc2Cl)c(=O)ccn1C/C=C/c1ccc(-c2c[nH]c(CNC(=O)Nc3ncc(Br)s3)n2)cc1	290	9000	> 32	> 32	> 69000
Cc1c(Cc2c(Cl)cccc2Cl)c(=O)ccn1CCc1ccc(-c2c[nH]c(CNC(=O)Nc3ncc[nH]3)n2)cc1	930	> 32000	> 32	> 32	> 69000
O=C(NCc1ncc(-c2ccccc2)[nH]1)Nc1ncc(Sc2ccccn2)s1	> 32000	42	2 (≈ 4.9 µM)	–	–
O=C(NCc1ncc(-c2ccc(Br)cc2)[nH]1)Nc1ncc(Sc2ccccn2)s1	> 32000	2.4	0.25 (≈ 0.513 µM)	–	–
Cc1c(Cc2c(Cl)cccc2Cl)c(=O)ccn1CCc1ccc(-c2c[nH]c(CNC(=O)Nc3ncc(Sc4ccccn4)s3)n2)cc1	560	16	2 (≈ 2.85 µM)	> 32	> 69000
CS(=O)(=O)c1ccc2nc(NC(=O)NCc3nc(-c4ccccc4)c[nH]3)sc2c1	> 32000	–	–	> 64	–
Cn1cc(CNC(=O)/C=C/c2cnc3c(c2)CCC(=O)N3)c2ccccc21	200	> 32000	> 32	0.063 (≈ 0.175 µM)	–
Cc1c(Cc2c(Cl)cccc2Cl)c(=O)ccn1CCc1ccc(-c2c[nH]c(CNC(=O)Nc3nc4ccc(S(C)(=O)=O)cc4s3)n2)cc1	380	4.5	0.5 (≈ 0.693 µM)	> 32	> 69000
Cc1c(Cc2c(Cl)cccc2Cl)c(=O)ccn1CCCc1ccc(-c2c[nH]c(CNC(=O)Nc3ncc(Br)s3)n2)cc1	340	6600	> 32	> 32	> 69000
O=C(NCc1ncc(-c2cccc(Br)c2)[nH]1)Nc1ncc(Sc2ccccn2)s1	> 32000	5.3	16 (≈ 32.8 µM)	–	–
Cc1c(Cc2c(Cl)cccc2Cl)c(=O)ccn1CCc1ccc(-c2c[nH]c(CNC(=O)Nc3ncc(Br)s3)n2)cc1	570	29	8 (≈ 11.9 µM)	> 32	> 69000
Cc1c(Cc2c(Cl)cccc2Cl)c(=O)ccn1/C=C/c1ccc(-c2c[nH]c(CNC(=O)Nc3ncc(Br)s3)n2)cc1	> 32000	> 30000	–	–	> 69000
Oc1cc(Cl)ccc1Oc1ccc(Cl)cc1Cl [TRICLOSAN]	900	> 32000	–	0.063 (≈ 0.218 µM)	–
